Calls of active or inactive are those of the source. The rule behind the calls is not given here. Positions of bridges follow the written chain, without caps; N, C: chain ends. Residues, ends and D or L forms follow the SMILES beside them.

The values that follow come from ChEMBL document CHEMBL1949610, “Selection of cyclic-peptide inhibitors targeting Aurora kinase A: problems and solutions” (Bioorg Med Chem, 2011).

In test [1] the target is Dual specificity protein kinase CLK2 (Homo sapiens) (UniProt P49760). The experiment in a line: Inhibition of CLK2 assessed as [gamma-33P]ATP incorporation into AKRRRLSSLRA substrate at 10 uM after 40 mins by liquid scintillation counting.
Dual specificity protein kinase CLK2 (Homo sapiens), sequence (P49760 whole entry, looked up): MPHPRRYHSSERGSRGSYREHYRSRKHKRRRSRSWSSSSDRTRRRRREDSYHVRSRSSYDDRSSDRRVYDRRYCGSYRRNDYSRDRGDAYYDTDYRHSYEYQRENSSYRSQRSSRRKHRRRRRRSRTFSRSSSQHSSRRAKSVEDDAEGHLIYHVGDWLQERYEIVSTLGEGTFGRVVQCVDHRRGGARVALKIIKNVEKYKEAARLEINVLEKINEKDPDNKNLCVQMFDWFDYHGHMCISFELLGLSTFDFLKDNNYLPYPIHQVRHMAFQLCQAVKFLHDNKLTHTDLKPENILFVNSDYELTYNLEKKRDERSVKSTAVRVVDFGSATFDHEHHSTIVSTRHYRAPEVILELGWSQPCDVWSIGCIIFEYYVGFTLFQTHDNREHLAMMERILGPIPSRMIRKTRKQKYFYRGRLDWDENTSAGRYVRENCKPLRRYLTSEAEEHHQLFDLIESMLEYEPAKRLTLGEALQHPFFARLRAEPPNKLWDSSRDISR
Test [2] is described as follows: Inhibition of PKA assessed as [gamma-33P]ATP incorporation into kemptide substrate at 10 uM after 40 mins by liquid scintillation counting.
Test [3] has as its target T1, Aurora kinase A (Homo sapiens) (UniProt O14965).
T1 sequence (whole entry): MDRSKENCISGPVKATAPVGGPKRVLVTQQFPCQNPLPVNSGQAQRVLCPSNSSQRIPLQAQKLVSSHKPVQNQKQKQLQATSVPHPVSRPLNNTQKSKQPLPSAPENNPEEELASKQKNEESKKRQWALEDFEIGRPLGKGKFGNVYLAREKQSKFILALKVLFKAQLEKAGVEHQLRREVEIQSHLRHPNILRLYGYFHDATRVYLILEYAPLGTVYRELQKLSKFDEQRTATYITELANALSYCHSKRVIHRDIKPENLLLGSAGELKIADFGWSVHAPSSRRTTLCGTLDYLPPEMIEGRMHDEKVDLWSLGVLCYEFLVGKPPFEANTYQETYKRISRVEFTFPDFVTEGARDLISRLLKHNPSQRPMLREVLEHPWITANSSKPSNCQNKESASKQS
The experiment in a line: Inhibition of human aurora A assessed as [gamma-33P]ATP incorporation into kemptide substrate at 10 uM after 40 mins by liquid scintillation counting.

Test [4] addresses T1, Aurora kinase A (Homo sapiens). The experiment in a line: Un-competitive inhibition of human aurora A using kemptide as substrate by double reciprocal plot analysis. The essentials:
(§1)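 Kinetics run in duplicate: 0.5 nM Aurora A, 100 μM [γ-³²P]ATP, Kemptide at 25, 50 and 200 μM, inhibitor at 0, 10 and 50 μM, in 20 mM MOPS, 10 mM MgCl, pH 7, 0.01% BSA, 2.5% DMSO. Data shown as double-reciprocal plots and fit to competitive, noncompetitive, mixed and uncompetitive models.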

Test [5] has the same target. The test is described as follows: Competitive inhibition of human aurora A using kemptide as a substrate by double reciprocal plot analysis. In short, it runs like this: as §1
A further test addresses T2, Aurora kinase A (Homo sapiens, UniProt O14965).
T2 sequence (O14965 whole entry): T1 sequence (whole entry)
The experiment in a line: Mixed type inhibition of human aurora A using kemptide as a substrate by double reciprocal plot analysis. In short, it runs like this: as §1

For the compound `CC(C)C[C@@H]1NC(=O)[C@H](Cc2ccccc2)NC(=O)[C@H](CCCNC(=N)N)NC(=O)[C@@H]2CCCN2C(=O)[C@@H](N)CSSC[C@@H](C(=O)NCC(N)=O)NC(=O)[C@H](Cc2c[nH]c3ccccc23)NC(=O)[C@@H]2CCCN2C1=O` (H-CPRFLPWCG-NH2; disulfide 1-8), the inhibition entry in test [1] and in test [2] was “inactive” throughout. Besides, in test [3], the inhibition entry is “Active”.

Turning to `CC(C)C[C@@H]1NC(=O)[C@H](Cc2c[nH]c3ccccc23)NC(=O)[C@H](Cc2c[nH]c3ccccc23)NC(=O)[C@@H]2CCCN2C(=O)[C@H](CCCNC(=N)N)NC(=O)[C@H]([C@@H](C)O)NC(=O)[C@@H](N)CSSC[C@@H](C(=O)NCC(N)=O)NC1=O` (H-CTRPWWLCG-NH2; disulfide 1-8), the inhibition result in test [1] and in test [2] was “inactive” in each case. Further, the Kiuc in test [4] is 17.6 µM. The Kic in test [5] is 10.4 µM. In addition, the inhibition result in test [3] was “Active”. This compound showed an inhibition constant (Ki) on Aurora kinase A of 27.2 µM.

The Ki is a dissociation constant, usually derived from enzyme kinetics or from competition with a known ligand.
